Results as given in ChEMBL document CHEMBL1926562, “Design, synthesis and biological activity of sphingosine kinase 2 selective inhibitors” (Bioorg Med Chem, 2012).
pKi: −log10 of the molar value. Calls of active or inactive are those of the source. The calls are words filed in the database; no cut-off is given here.

How the values were obtained:
[1] = biological target: T1, Sphingosine kinase 2 (Mus musculus) (UniProt Q9JIA7); experiment: Inhibition of mouse SphK2 expressed in baculovirus infected Sf9 insect cells assessed as remaining activity using sphingosine and [gamma-(32)P]-ATP at 10 uM by scintillation proximity counting
T1 sequence (whole entry): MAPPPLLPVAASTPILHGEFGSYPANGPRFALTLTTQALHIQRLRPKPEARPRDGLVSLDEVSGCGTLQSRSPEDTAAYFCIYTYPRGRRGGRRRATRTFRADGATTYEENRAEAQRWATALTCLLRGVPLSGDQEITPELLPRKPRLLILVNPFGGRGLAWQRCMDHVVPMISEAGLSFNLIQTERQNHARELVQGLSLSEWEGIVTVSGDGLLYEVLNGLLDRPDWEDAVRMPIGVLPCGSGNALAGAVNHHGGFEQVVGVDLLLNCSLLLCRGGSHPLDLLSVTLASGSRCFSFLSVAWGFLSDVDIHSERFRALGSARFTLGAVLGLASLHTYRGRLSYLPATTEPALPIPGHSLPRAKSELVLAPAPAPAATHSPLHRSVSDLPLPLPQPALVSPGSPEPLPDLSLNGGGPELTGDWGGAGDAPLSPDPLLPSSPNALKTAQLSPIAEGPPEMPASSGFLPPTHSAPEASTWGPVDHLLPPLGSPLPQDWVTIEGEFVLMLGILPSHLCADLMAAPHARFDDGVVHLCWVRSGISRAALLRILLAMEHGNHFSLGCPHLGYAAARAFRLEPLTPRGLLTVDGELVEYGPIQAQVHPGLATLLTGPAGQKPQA
Procedure, shortened: (§1)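 Enzyme source: supernatant (10,000×g) of homogenized Sf9 cells infected with recombinant virus for 72 h, 2-3 μg protein per reaction. Sphingosine substrate at 10 μM for SphK1 and 5 μM for SphK2. Initial screen used inhibitor at 100 μM, with some compounds at 10 μM. Read-out is percent of remaining kinase activity, averaged over three experiments.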

Sphingosine kinase 1 [2] = biological target: T2, Sphingosine kinase 1 (Homo sapiens, UniProt Q9NYA1); experiment: Inhibition of human SphK1 expressed in baculovirus infected Sf9 insect cells assessed as remaining activity using sphingosine and [gamma-(32)P]-ATP as substrate at 100 uM by scintillation proximity counting; procedure, shortened: as §1
T2 sequence (Q9NYA1 whole entry): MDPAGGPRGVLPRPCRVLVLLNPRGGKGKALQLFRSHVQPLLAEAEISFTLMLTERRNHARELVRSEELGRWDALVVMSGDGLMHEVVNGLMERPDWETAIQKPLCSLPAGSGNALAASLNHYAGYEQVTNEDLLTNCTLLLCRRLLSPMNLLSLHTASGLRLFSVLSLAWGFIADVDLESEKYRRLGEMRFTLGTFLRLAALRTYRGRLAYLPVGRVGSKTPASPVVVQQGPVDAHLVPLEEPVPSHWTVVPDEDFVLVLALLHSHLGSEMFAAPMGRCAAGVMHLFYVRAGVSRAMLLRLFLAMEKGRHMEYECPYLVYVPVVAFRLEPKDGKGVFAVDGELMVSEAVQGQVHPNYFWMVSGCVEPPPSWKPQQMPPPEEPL

[3] = biological target: T1, Sphingosine kinase 2 (Mus musculus); experiment: Inhibition of mouse SphK2 expressed in baculovirus infected Sf9 insect cells assessed as remaining activity using sphingosine and [gamma-(32)P]-ATP at 100 uM by scintillation proximity counting; procedure, shortened: as §1
[4] = biological target: T1, Sphingosine kinase 2 (Mus musculus); experiment: Inhibition of mouse SphK2 expressed in baculovirus infected Sf9 insect cells using sphingosine and [gamma-(32)P]-ATP at 10 uM by scintillation proximity counting; procedure, shortened: as §1
Sphingosine kinase 1 [5] = biological target: T2, Sphingosine kinase 1; experiment: Inhibition of human SphK1 expressed in baculovirus infected Sf9 insect cells using sphingosine and [gamma-(32)P]-ATP by scintillation proximity assay
Procedure, shortened: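 Ki calculated as Ki = [I]/(K′m/Km – 1), using a sphingosine Km of 10 μM for SphK1 and 5 μM for SphK2. Enzyme came from infected Sf9 cell extract (10,000×g supernatant, 2-3 μg protein).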

Sphingosine kinase 2 = biological target: T3, Sphingosine kinase 2 (Mus musculus, UniProt Q9JIA7); experiment: Inhibition of mouse SphK2 expressed in baculovirus infected Sf9 insect cells using sphingosine and [gamma-(32)P]-ATP by scintillation proximity assay
T3 sequence (Q9JIA7 whole entry): T1 sequence (whole entry)

[6] = Selectivity ratio of Ki/Km for human SphK1 to Ki/Km for mouse SphK2
Procedure, shortened: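 Selectivity calculated as (Ki/Km)SphK1 divided by (Ki/Km)SphK2, with sphingosine Km taken as 10 μM for SphK1 and 5 μM for SphK2.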

[7] = biological target: T4, Sphingosine kinase 2 (Homo sapiens) (UniProt Q9NRA0); experiment: Inhibition of SphK2 in human U937 cells assessed as change in S1P level by LC/MS analysis; assay type: cell-based; details: U-937
T4 sequence (whole entry): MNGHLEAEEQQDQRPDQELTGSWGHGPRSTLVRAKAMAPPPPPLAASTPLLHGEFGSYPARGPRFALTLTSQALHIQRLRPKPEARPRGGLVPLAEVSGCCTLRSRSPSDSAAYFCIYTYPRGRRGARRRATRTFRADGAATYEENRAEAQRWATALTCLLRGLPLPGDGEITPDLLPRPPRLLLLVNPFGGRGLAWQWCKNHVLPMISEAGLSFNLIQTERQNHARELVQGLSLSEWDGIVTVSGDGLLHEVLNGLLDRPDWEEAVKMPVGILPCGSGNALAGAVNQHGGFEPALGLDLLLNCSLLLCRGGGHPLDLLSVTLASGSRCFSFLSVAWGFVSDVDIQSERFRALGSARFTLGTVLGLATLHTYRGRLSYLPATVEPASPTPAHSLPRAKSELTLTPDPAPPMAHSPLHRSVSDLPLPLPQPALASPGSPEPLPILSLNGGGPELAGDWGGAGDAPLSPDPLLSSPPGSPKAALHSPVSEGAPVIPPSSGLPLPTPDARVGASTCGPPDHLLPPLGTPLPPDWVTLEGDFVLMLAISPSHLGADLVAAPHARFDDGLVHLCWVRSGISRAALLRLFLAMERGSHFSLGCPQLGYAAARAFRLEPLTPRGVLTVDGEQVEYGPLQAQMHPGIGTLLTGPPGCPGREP
Procedure, shortened: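 U937 cells were treated with inhibitor, and S1P levels were measured by LC/MS.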

[8] = biological target: T4, Sphingosine kinase 2 (Homo sapiens); experiment: Inhibition of SphK2 in human U937 cells using FTY720 as substrate assessed as decrease in phosphorylated FTY720 at 10 uM after 2 hrs by LC/MS analysis; assay type: cell-based; details: U-937
Procedure, shortened: (§2)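 Cultured U937 cells were given FTY720 plus 10 μM inhibitor for 2 h, then pelleted by centrifugation. FTY720 and FTY720-P in the cell pellet were measured by LC/MS (C18 reverse phase, water/methanol/formic acid gradient) and reported as moles per million cells. Values are means ± SD of three independent experiments, with significance by unpaired two-tailed t-test.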

[9] = biological target: T4, Sphingosine kinase 2 (Homo sapiens); experiment: Inhibition of SphK2 in human U937 cells using FTY720 as substrate assessed as accumulation of FTY720 at 10 uM after 2 hrs by LC/MS analysis; assay type: cell-based; details: U-937; procedure, shortened: as §2
[10] = biological target: T4, Sphingosine kinase 2 (Homo sapiens); experiment: Inhibition of SphK2 in human U937 cells assessed as decrease in Akt phosphorylation after 16 hrs by Western blot analysis; assay type: cell-based; details: U-937
Procedure, shortened: (§3)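 U937 cells were incubated with a range of inhibitor concentrations for 16 h, then washed with PBS and Dounce-lysed. Equal protein amounts were run on 10% SDS–PAGE and blotted to nitrocellulose. Blots were blocked in 5% milk/TBS-Tween, probed with antibodies to ERK, p-ERK, Akt, p-Akt and β-actin (1:1000, 1 h), then HRP anti-IgG (1:2000). PD098059 (10 μM) served as ERK-phosphorylation control.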

[11] = biological target: T4, Sphingosine kinase 2 (Homo sapiens); experiment: Inhibition of SphK2 in human U937 cells assessed as decrease in ERK phosphorylation after 16 hrs by Western blot analysis; assay type: cell-based; details: U-937; procedure, shortened: as §3

| SMILES | Activity (Sphingosine kinase 1 [2]) | Activity [3] | other results |
| --- | --- | --- | --- |
| CCCCCCCCc1ccc(-c2cccc(N3CCNCC3)n2)cc1 | – | – | Activity [1]: 87.3% |
| CCCCCCCCc1ccc([C@H]2CC[C@@H](NC3CC3)CC2)cc1 | 113% | 116% | – |
| CCCCCCCCc1ccc(-c2cnc(N)cn2)cc1 | – | – | Activity [1]: 99% |
| CCCCCCCCc1ccc(C2CCC(=NO)CC2)cc1 (stereo unspecified) | 130% | 56.5% | – |
| C#CCN[C@H]1CC[C@@H](c2ccc(CCCCCCCC)cc2)CC1 | 100% | 101% | – |
| CCCCCCCCc1ccc([C@H]2CC[C@@H]([N+](C)(C)C(C)C)CC2)cc1 | 101% | 10.4% | inhibition [4]: Active |
| CCCCCCCCc1ccc([C@H]2CC[C@H](NC3CC3)CC2)cc1 | 65% | 77% | – |
| CCCCCCCCc1ccc([C@H]2CC[C@H]([N+](C)(C)C)CC2)cc1 | 10.2% | 4% | pKi (Sphingosine kinase 1 [5]): 4.22; pKi (Sphingosine kinase 2): 5.10; inhibition [7]: inactive; inhibition [8]: Active; inhibition [9]: Active; inhibition [10]: Dose-dependent effect; inhibition [11]: Dose-dependent effect; Selectivity ratio [6]: 3.75 |
| CCCCCCCCc1ccc(C2CCC(N)(C#N)CC2)cc1 (stereo unspecified) | 101% | 61.8% | – |
| CCCCCCCCc1ccc([C@H]2CC[C@H](NC(C)C)CC2)cc1 | 24.6% | 23.9% | – |
| CCCCCCCCc1ccc([C@H]2CC[C@H](NCc3ccncc3)CC2)cc1 | 33% | 23% | – |
| CCCCCCCCc1ccc([C@H]2CC[C@H]([N+](C)(C)CCO)CC2)cc1 | 10.5% | 3% | pKi (Sphingosine kinase 1 [5]): 4.15; pKi (Sphingosine kinase 2): 4.85; Selectivity ratio [6]: 2.5 |
| C=CC[N+](C)(C)[C@H]1CC[C@H](c2ccc(CCCCCCCC)cc2)CC1 | 30.4% | 2.1% | – |
| CCCCCCCCc1ccc([C@H]2CC[C@@H]([N+](C)(C)C)CC2)cc1 | 65.8% | 8.3% | inhibition [4]: Active |
| CCCCCCCCc1ccc(C2CCC(=CCO)CC2)cc1 (stereo unspecified) | 100% | 66.7% | – |
| CCCCCCCCc1ccc([C@H]2CC[C@@H](NCCO)CC2)cc1 | 22.4% | 8.9% | – |
| CCCCCCCCc1ccc([C@H]2CC[C@H]([N+](C)(C)C(C)C)CC2)cc1 | 49.1% | 11.5% | pKi (Sphingosine kinase 1 [5]): < 4.00; pKi (Sphingosine kinase 2): 4.48 |
| CCCCCCCCc1ccc(C2CCC(=CC(=O)OC)CC2)cc1 (stereo unspecified) | 101% | 101% | – |
| CCCCCCCCc1ccc([C@H]2CC[C@@H]([N+](C)(C)CCO)CC2)cc1 | 80.9% | 32.6% | inhibition [4]: Active |
| CCCCCCCCc1ccc(-c2ccc(-n3ccccc3=O)nc2)cc1 | – | – | Activity [1]: 93.7% |
| CCCCCCCCc1ccc(C2CCC(O)(C[N+](=O)[O-])CC2)cc1 (stereo unspecified) | 100% | 52.7% | – |
| CCCCCCCCc1ccc([C@H]2CC[C@@H](NC(C)C)CC2)cc1 | 90% | 16.5% | – |
| C#CCN[C@H]1CC[C@H](c2ccc(CCCCCCCC)cc2)CC1 | 109% | 100% | – |
| CCCCCCCCc1ccc([C@H]2CC[C@H](NCCO)CC2)cc1 | 21.6% | 8.5% | pKi (Sphingosine kinase 1 [5]): 4.66; pKi (Sphingosine kinase 2): 4.42; Selectivity ratio [6]: 1.23 |
| CCCCCCCCc1ccc([C@H]2CC[C@H](NCc3ccccc3)CC2)cc1 | 83.9% | 53.3% | – |
| CCCCCCCCc1ccc([C@H]2CC[C@@H](NCc3ccccc3)CC2)cc1 | 98.4% | 67.2% | – |
| C=CCN[C@H]1CC[C@H](c2ccc(CCCCCCCC)cc2)CC1 | 19% | 5.7% | – |
| C=CCN[C@H]1CC[C@@H](c2ccc(CCCCCCCC)cc2)CC1 | 91.8% | 100% | – |
| CCCCCCCCc1ccc([C@H]2CC[C@H]([N+](C)(C)Cc3ccccc3)CC2)cc1 | 25.7% | 8.3% | – |

The next lines start with results.

| Activity (Sphingosine kinase 1 [2]) | Activity [3] | SMILES | other results |
| --- | --- | --- | --- |
| 47% | 25% | CCCCCCCCc1ccc([C@H]2CC[C@H](N)CC2)cc1 | pKi (Sphingosine kinase 1 [5]): 4.49; pKi (Sphingosine kinase 2): 4.54; Selectivity ratio [6]: 0.55 |
| 77% | 45.9% | CCCCCCCCc1ccc([C@H]2CC[C@H](N(C)CCC)CC2)cc1 | – |
| 15.7% | 7.7% | CCCCCCCCc1ccc([C@H]2CC[C@H](NC)CC2)cc1 | – |
| 69.8% | 5.4% | CCCCCCCCc1ccc([C@H]2CC[C@@H](NC)CC2)cc1 | pKi (Sphingosine kinase 1 [5]): < 4.00; pKi (Sphingosine kinase 2): 4.40 |
| 90.7% | 65.5% | CCCCCCCCc1ccc([C@H]2CC[C@@H](N(C)CCC)CC2)cc1 | – |
| 113% | 101% | CCCCCCCCc1ccc([C@H]2CC[C@@H](N(C)C(C)C)CC2)cc1 | – |
| 46.3% | 9% | CCCCCCCCc1ccc([C@H]2CC[C@H](N(C)C)CC2)cc1 | pKi (Sphingosine kinase 1 [5]): 4.40; pKi (Sphingosine kinase 2): 4.57; Selectivity ratio [6]: 0.74 |
| 113% | 70.9% | CCCCCCCCc1ccc([C@H]2CC[C@H](O)CC2)cc1 | – |
| 100% | 60.6% | CCCCCCCCc1ccc([C@H]2CC[C@@H](NCCCC)CC2)cc1 | – |
| 75.6% | 18.3% | CCCCCCCCc1ccc([C@H]2CC[C@@H](NCCC)CC2)cc1 | – |
| 83.9% | 50.8% | CCCCCCCCc1ccc([C@H]2CC[C@@H](N(C)C)CC2)cc1 | – |
| 20.5% | 20.1% | CCCCCCCCc1ccc([C@H]2CC[C@H](NCCCC)CC2)cc1 | – |
| 15.8% | 5.5% | CCCCCCCCc1ccc([C@H]2CC[C@H](NCCC)CC2)cc1 | – |
| 25.1% | 3.2% | CCCCCCCCc1ccc([C@H]2CC[C@@H]([N+](C)(C)CCC)CC2)cc1 | inhibition [4]: Active |
